Data reported in ChEMBL document CHEMBL4004844, “Structure-based design, synthesis and antitumoral evaluation of enulosides” (Eur J Med Chem, 2017).

Columns and labels:
[1] = system: HL-60; experiment: Growth inhibition of human HL60 cells after 72 hrs by MTT assay; type: functional, cell-based; details: HL-60, 72 h
[2] = system: HEp-2; experiment: Growth inhibition of human Hep2 cells after 72 hrs by MTT assay; type: functional, cell-based; details: HEp-2, 72 h
Method in brief: (§1)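 Cells kept in RPMI 1640 or DMEM with 10% FBS, 2 mM glutamine, penicillin/streptomycin, at 37 °C and 5% CO2. Seeded at 10⁵ cells/mL (adherent NCI-H292, MCF-7, HEP-2) or 3 × 10⁵ cells/mL (HL-60). Compounds at 0.1–25 in 0.1% DMSO for 72 h, with DMSO controls. MTT read at 595 nm. IC50 with 95% CI from nonlinear regression, two experiments.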

[3] = system: MCF7; experiment: Growth inhibition of human MCF7 cells after 72 hrs by MTT assay; type: functional, cell-based; details: MCF7, 72 h; method in brief: as §1
[4] = system: NCI-H292; experiment: Growth inhibition of human NCI-H292 cells after 72 hrs by MTT assay; type: functional, cell-based; details: NCI-H292, 72 h; method in brief: as §1
[5] = system: MCF7; experiment: Growth inhibition of human MCF7 cells at 25 ug/ml after 72 hrs by MTT assay relative to control; type: functional; details: MCF7, 72 h, read-out: GI
Method in brief: (§2)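 Preliminary single-concentration screen at 25 by MTT reduction. Cells seeded at 10⁵ cells/mL (adherent) or 3 × 10⁵ cells/mL (HL-60), exposed for 72 h in 0.1% DMSO. Percent growth inhibition relative to DMSO-treated controls, from absorbance at 595 nm.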

[6] = system: HL-60; experiment: Growth inhibition of human HL60 cells at 25 ug/ml after 72 hrs by MTT assay relative to control; type: functional; details: HL-60, 72 h, read-out: GI; method in brief: as §2
[7] = system: HEp-2; experiment: Growth inhibition of human Hep2 cells at 25 ug/ml after 72 hrs by MTT assay relative to control; type: functional; details: HEp-2, 72 h, read-out: GI; method in brief: as §2
[8] = system: NCI-H292; experiment: Growth inhibition of human NCI-H292 cells at 25 ug/ml after 72 hrs by MTT assay relative to control; type: functional; details: NCI-H292, 72 h, read-out: GI; method in brief: as §2
[9] = Solubility in water; type: physicochemical; details: buffer

SMILES	IC50 [1]	IC50 [2]	IC50 [3]	IC50 [4]	inhibition of growth at 25 µg/mL [5]	inhibition of growth at 25 µg/mL [6]	inhibition of growth at 25 µg/mL [7]	inhibition of growth at 25 µg/mL [8]	solubility [9]
O=C1C=C[C@@H](OCc2ccccc2)O[C@@H]1CO	27.3 µM	8.5 µM	11.1 µM	3.8 µM	–	–	–	–	–
C=CCO[C@@H]1C=CC(=O)[C@@H](CO)O1	4.9 µM	26.1 µM	16.3 µM	10.3 µM	–	–	–	–	–
COc1cccc2c1C(=O)c1c(O)c3c(c(O)c1C2=O)C[C@@](O)(C(=O)CO)C[C@@H]3O[C@H]1C[C@H](N)[C@H](O)[C@H](C)O1 [DOXORUBICIN]	–	1.3 µM	0.6 µM	0.6 µM	–	–	–	–	–
CC(C)O[C@@H]1C=CC(=O)[C@@H](CO)O1	9.7 µM	34.9 µM	36 µM	24.2 µM	–	–	–	–	–
C#CCCO[C@@H]1C=CC(=O)[C@@H](CO)O1	2.5 µM	7.1 µM	–	12.7 µM	–	–	–	–	–
CCCO[C@@H]1C=CC(=O)[C@@H](CO)O1	10.7 µM	13.4 µM	18.3 µM	15.6 µM	–	–	–	–	–
O=C1C=C[C@@H](OC2CCCCC2)O[C@@H]1CO	13.3 µM	7.5 µM	11 µM	2.6 µM	–	–	–	–	–
CCO[C@@H]1C=C[C@H](O)[C@@H](CO)O1	–	–	–	–	20.4%	31.4%	12.5%	17.4%	–
C#CCO[C@@H]1C=CC(=O)[C@@H](CO)O1	9.3 µM	15.4 µM	10.4 µM	6.6 µM	–	–	–	–	–
COCCOCCOCCO[C@@H]1C=CC(=O)[C@@H](CO)O1	7.9 µM	32.1 µM	–	35.5 µM	–	–	–	–	Soluble
O=C1C=C[C@@H](OC2CCCC2)O[C@@H]1CO	4.2 µM	8 µM	20.7 µM	19.8 µM	–	–	–	–	–
CCO[C@@H]1C=CC(=O)[C@@H](CO)O1	3.5 µM	5.8 µM	–	18 µM	97.2%	100%	100%	100%	–
CCO[C@@H]1C=C[C@H](OC(C)=O)[C@@H](COC(C)=O)O1	–	–	–	–	5.1%	12.3%	9.3%	2.1%	–
